From ChEMBL document CHEMBL1148054, “Chemical and bioactive constituents from Zanthoxylum simulans” (J Nat Prod, 1994)
Active and inactive are the calls of the source. The rule behind the calls is not given here.

Key:
Platelet [1] = experiment: Antiplatelet activity against rabbit platelet assessed as inhibition of arachidonic acid-induced platelet aggregation at 100 ug/ml; format: functional; details: Oryctolagus cuniculus
Platelet [2] = experiment: Antiplatelet activity against rabbit platelet assessed as inhibition of collagen-induced platelet aggregation at 100 ug/ml; format: functional; details: Oryctolagus cuniculus
Platelet [3] = experiment: Antiplatelet activity against rabbit platelet assessed as inhibition of platelet activating factor-induced platelet aggregation at 100 ug/ml; format: functional; details: Oryctolagus cuniculus
HL-60 [4] = experiment: Induction of terminal cell differentiation in human HL60 cells assessed as cell viability at 4 uM by trypan blue exclusion method; format: functional; details: read-out: Activity
How it was run: (§1)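 HL-60 cells preincubated 18 h at 1.2×10^5 cells/ml, then exposed 4 days to samples in DMSO (final 0.1%). Viability by trypan blue exclusion: viable/(viable+dead)×100. Cell counts also taken after 4 days.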

HL-60 [5] = experiment: Induction of terminal cell differentiation in human HL60 cells assessed as cell viability at 8.1 uM by trypan blue exclusion method; format: functional; details: read-out: Activity; how it was run: as §1
HL-60 [6] = experiment: Induction of terminal cell differentiation in human HL60 cells assessed as cell viability at 16.2 uM by trypan blue exclusion method; format: functional; details: read-out: Activity; how it was run: as §1
HL-60 [7] = experiment: Induction of terminal cell differentiation in human HL60 cells assessed as cell viability at 32.3 uM by trypan blue exclusion method; format: functional; details: read-out: Activity; how it was run: as §1
HL-60 [8] = experiment: Induction of terminal cell differentiation in human HL60 cells assessed as cell viability at 64.6 uM by trypan blue exclusion method; format: functional; details: read-out: Activity; how it was run: as §1
HL-60 [9] = experiment: Induction of terminal cell differentiation in human HL60 cells assessed as naphthol AS-D chloroacetate esterase activity at 4 uM after 4 days; format: functional
How it was run: (§2)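 HL-60 cells were grown in RPMI 1640 with 5% heat-inactivated calf serum at 37°, 5% CO2. They were diluted to 1.2×10^5 cells/ml, preincubated 18 h, then exposed 4 days to DMSO-dissolved samples (final DMSO 0.1%, matched vehicle controls). Specific esterase (naphthol AS-D chloroacetate) was scored cytochemically with a commercial kit as the percentage of differentiated cells.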

HL-60 [10] = experiment: Induction of terminal cell differentiation in human HL60 cells assessed as naphthol AS-D chloroacetate esterase activity at 8.1 uM after 4 days; format: functional; how it was run: as §2
HL-60 [11] = experiment: Induction of terminal cell differentiation in human HL60 cells assessed as naphthol AS-D chloroacetate esterase activity at 16.2 uM after 4 days; format: functional; how it was run: as §2
HL-60 [12] = experiment: Induction of terminal cell differentiation in human HL60 cells assessed as naphthol AS-D chloroacetate esterase activity at 32.3 uM after 4 days; format: functional; how it was run: as §2
HL-60 [13] = experiment: Cytotoxicity against human HL60 cells at 64.6 uM by naphthol AS-D chloroacetate esterase activity; format: cell-based; details: hl-60, 64.6 µM
How it was run: (§3)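 After 4-day treatment of HL-60 cells (samples in DMSO, final 0.1%), cells stained cytochemically for α-naphthyl acetate esterase or naphthol AS-D chloroacetate esterase.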

HL-60 [14] = experiment: Induction of cell differentiation in human HL60 cells assessed as alpha naphthyl esterase activity at 4 uM after 4 days; format: functional
How it was run: (§4)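 HL-60 cells in RPMI 1640 with 5% heat-inactivated calf serum at 37° under 5% CO2. Log-phase cells diluted to 1.2×10^5 cells/ml and preincubated 18 h, then samples added in DMSO (final 0.1%, DMSO controls). Cells scored after 4 days.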

HL-60 [15] = experiment: Induction of cell differentiation in human HL60 cells assessed as alpha naphthyl esterase activity at 8.1 uM after 4 days; format: functional; how it was run: as §4
HL-60 [16] = experiment: Induction of cell differentiation in human HL60 cells assessed as alpha naphthyl esterase activity at 16.2 uM after 4 days; format: functional; how it was run: as §4
HL-60 [17] = experiment: Induction of cell differentiation in human HL60 cells assessed as alpha naphthyl esterase activity at 32.3 uM after 4 days; format: functional; how it was run: as §4
HL-60 [18] = experiment: Cytotoxicity against human HL60 cells at 64.6 uM by alpha naphthyl esterase activity assay; format: cell-based; details: hl-60, 64.6 µM; how it was run: as §3
HL-60 [19] = experiment: Cytotoxicity against human HL60 cells by [3H]thymidine incorporation assay; format: cell-based
How it was run: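 After 4-day sample treatment, 100 μl of HL-60 cells pulsed with 0.5 μCi/ml [3H]thymidine (65 Ci/mmol) for 16 h. Cells harvested and counted by liquid scintillation. Incorporation per 10^6 cells given as sample DPM divided by DMSO-control DPM.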

HL-60 [20] = experiment: Induction of terminal cell differentiation in human HL60 cells assessed as inhibition of [3H]thymidine incorporation at 32.3 uM after 4 days by liquid scintillation; format: functional; parameters: scale not given: the % may be the effect or the level left
How it was run: (§5)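 HL-60 cells were kept in RPMI 1640 with 5% heat-inactivated calf serum and penicillin/streptomycin at 37° under 5% CO2. Log-phase cells were diluted to 1.2×10^5 cells/ml and preincubated 18 h. Samples were added in DMSO (final 0.1%; vehicle controls matched) for 4 days. Aliquots then got 0.5 μCi/ml [3H]thymidine for 16 h more, were harvested and scintillation-counted. % incorporation per 10^6 cells = sample DPM / DMSO-control DPM.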

HL-60 [21] = experiment: Induction of terminal cell differentiation in human HL60 cells assessed as inhibition of [3H]thymidine incorporation at 16.2 uM after 4 days by liquid scintillation; format: functional; parameters: scale not given: the % may be the effect or the level left; how it was run: as §5
HL-60 [22] = experiment: Induction of terminal cell differentiation in human HL60 cells assessed as inhibition of [3H]thymidine incorporation at 8.1 uM after 4 days by liquid scintillation; format: functional; parameters: scale not given: the % may be the effect or the level left; how it was run: as §5
HL-60 [23] = experiment: Induction of terminal cell differentiation in human HL60 cells assessed as inhibition of [3H]thymidine incorporation at 4 uM after 4 days by liquid scintillation; format: functional; parameters: scale not given: the % may be the effect or the level left; how it was run: as §5
HL-60 [24] = experiment: Induction of terminal cell differentiation in human HL60 cells at 4 uM after 4 days by NBT reduction assay; format: functional
How it was run: (§6)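 Log-phase HL-60 cells (RPMI 1640, 5% heat-inactivated calf serum, 37°, 5% CO2) were diluted to 1.2×10^5 cells/ml, preincubated 18 h, then treated 4 days with samples in DMSO (final 0.1%; DMSO controls). 10^6 cells were mixed 1:1 with fresh PBS holding 2 mg/ml NBT and 5 μg/ml TPA, 1 h at 37°. Formazan-positive cells were counted microscopically as % NBT-positive.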

HL-60 [25] = experiment: Induction of terminal cell differentiation in human HL60 cells at 8.1 uM after 4 days by NBT reduction assay; format: functional; how it was run: as §6
HL-60 [26] = experiment: Induction of terminal cell differentiation in human HL60 cells at 16.2 uM after 4 days by NBT reduction assay; format: functional; how it was run: as §6
HL-60 [27] = experiment: Induction of terminal cell differentiation in human HL60 cells at 32.3 uM after 4 days by NBT reduction assay; format: functional; how it was run: as §6
HL-60 [28] = experiment: Cytotoxicity against human HL60 cells at 64.6 uM by NBT reduction assay; format: cell-based; details: hl-60, 64.6 µM; how it was run: as §4
[29] = Cytotoxicity against human BC1 cells; format: functional; details: read-out: ED50 (the source's name)
How it was run: (§7)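 Cultured human cancer lines and murine P-388 cells. Complete dose-response data from at least five concentrations of test substance, each tested in duplicate.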

HT-1080 = experiment: Cytotoxicity against human HT1080 cells; format: functional; details: read-out: ED50 (the source's name); how it was run: as §7
Lu1 = experiment: Cytotoxicity against human Lu1 cells; format: functional; details: read-out: ED50 (the source's name); how it was run: as §7
SK-MEL = experiment: Cytotoxicity against human SK-MEL cells; format: functional; details: read-out: ED50 (the source's name); how it was run: as §7
Col2 = experiment: Cytotoxicity against human Col2 cells; format: functional; details: read-out: ED50 (the source's name); how it was run: as §7
KB = experiment: Cytotoxicity against human KB cells; format: functional; details: read-out: ED50 (the source's name); how it was run: as §7
[30] = Cytotoxicity against human multidrug-resistant KBV1 cells in presence of vinblastine; format: functional; details: KB-V1, read-out: ED50 (the source's name); how it was run: as §7
[31] = Cytotoxicity against human multidrug-resistant KBV1 cells in absence of vinblastine; format: functional; details: KB-V1, read-out: ED50 (the source's name); how it was run: as §7
P388 = experiment: Cytotoxicity against mouse P388 cells; format: functional; details: read-out: ED50 (the source's name); how it was run: as §7
A-431 = experiment: Cytotoxicity against human A431 cells; format: functional; details: read-out: ED50 (the source's name); how it was run: as §7
LNCaP = experiment: Cytotoxicity against human LNCAP cells; format: functional; details: read-out: ED50; how it was run: as §7
ZR-75-1 = experiment: Cytotoxicity against human ZR-75-1 cells; format: functional; details: ZR-75-1, read-out: ED50; how it was run: as §7
[32] = Cytotoxicity against human U373 cells; format: functional, U-373MG ATCC; details: U373 MG, read-out: ED50; how it was run: as §7

## COc1ccc2c(c1OC)C(CC1(C)C=Cc3c(c4cccc(OC)c4n(C)c3=O)O1)N(C)c1c-2ccc2cc3c(cc12)OCO3 (centres undefined)
Platelet [1]
  Activity: inactive
Platelet [2]
  Activity: inactive
Platelet [3]
  Activity: inactive

## CC(C)=CCCC1(C)C=Cc2c(c3ccccc3n(C)c2=O)O1 (centres undefined)
HL-60 [4]
  viability at 4 µM: 98%
HL-60 [5]
  viability at 8.1 µM: 95%
HL-60 [6]
  viability at 16.2 µM: 93%
HL-60 [7]
  viability at 32.3 µM: 78%
HL-60 [8]
  viability at 64.6 µM: 9%
HL-60 [9]
  Activity: 5%
HL-60 [10]
  Activity: 5.5%
HL-60 [11]
  Activity: 6.5%
HL-60 [12]
  Activity: 14.5%
HL-60 [13]
  Activity: Toxic
HL-60 [14]
  Activity: 4.5%
HL-60 [15]
  Activity: 5.5%
HL-60 [16]
  Activity: 7.4%
HL-60 [17]
  Activity: 24.3%
HL-60 [18]
  Activity: Toxic
HL-60 [19]
  Activity: Toxic
HL-60 [20]
  Activity: 0%
HL-60 [21]
  Activity: 0%
HL-60 [22]
  Activity: 0%
HL-60 [23]
  Activity: 0%
HL-60 [24]
  Activity: 3.5%
HL-60 [25]
  Activity: 8%
HL-60 [26]
  Activity: 9%
HL-60 [27]
  Activity: 15.4%
HL-60 [28]
  Activity: Toxic
Platelet [1]
  Activity: inactive
Platelet [2]
  Activity: inactive
Platelet [3]
  Activity: inactive
[29]
  EC50: 28.8 µM
HT-1080
  EC50: 28.8 µM
Lu1
  EC50: 28.8 µM
SK-MEL
  EC50: 28.4 µM
Col2
  EC50: 30.4 µM
KB
  EC50: 15.2 µM
[30]
  EC50: 6.5 µM
[31]
  EC50: 21.3 µM
P388
  EC50: 5.2 µM
A-431
  EC50: 28.8 µM
LNCaP
  EC50: 18.7 µM
ZR-75-1
  EC50: 10 µM
[32]
  EC50: 17.1 µM
